These entries were drawn from the full list.
PGC1a acetyl up: raises PGC1a acetylation signal in U2OS cells. U2OS PGC1a acetylation AlphaScreen, overnight. activation, % at 15.6 µM. 350,000 tested, 0.21% active;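 active = every replicate reaching activation of at least 50%, whatever the mean replicate activation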;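 note: hits raise the AlphaScreen acetylation signal above neutral controls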
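Incubation: overnight compound treatment, 37 °C. System: U2OS cells transduced with flag-tagged PGC1a and GCN5 acetyltransferase. Detection: AlphaScreen lysate read. Compound: single-point compound dosing.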
Each line names hits and unclear results; the compound was inactive in the other large screens.

Cc1cc(Nc2ccccc2)cc(=O)n1C	none
Cc1ccc(-c2nc(NC(=O)c3nn(C)cc3[N+](=O)[O-])sc2C)cc1C	none
O=c1c2c3c(sc2n2cnnc2n1Cc1ccccc1)CN(Cc1ccccc1)CC3	PGC1a acetyl up 73
COc1ccc(C2c3c(-c4ccccc4O)n[nH]c3C(=O)N2CCc2ccc(OC)c(OC)c2)cc1 (centres undefined)	PGC1a acetyl up 63
Cc1ccc2nsnc2c1NC(=O)c1ccc([N+](=O)[O-])o1	none
O=[N+]([O-])c1nn(-c2ccc(Cl)cc2)n(O)c1=NCc1ccncc1	none
NC(=O)NC(=O)Nc1ccccc1Cl	none
CCCCCC(=O)N/N=C/c1ccc([N+](=O)[O-])o1	PGC1a acetyl up 105
CC(C)(C)c1ccc(-n2nc(C#N)c(Cl)cc2=O)cc1	none
Cc1nc2ccccn2c1C(=O)/C=C/c1ccc(F)cc1	none
CC(=O)c1cccc(NC(=O)Nc2cccnc2)c1	none
O=C(N/N=C/C(Br)=C/c1ccccc1)c1ccccc1F	PGC1a acetyl up 57.5
COc1cccc(-c2nn(-c3ccccc3)cc2CN(C)C(C)c2ccncn2)c1 (centres undefined)	none
Cc1ccc(-c2cc(C(=O)N3CCOCC3)c3ccccc3n2)o1	none
CN(C)Cc1c(O)ccc2c1O/C(=C\C=C\c1ccccc1)C2=O	PGC1a acetyl up 79
O=C(C(Br)=Cc1ccccc1)c1ccccc1	PGC1a acetyl up 160
Cc1cc(C)cc(OC(=O)CS(=O)c2ccc(C(F)(F)F)cc2[N+](=O)[O-])c1 (centres undefined)	PGC1a acetyl up 63.9
C[C@@H]1CCCCO[C@H](CN(C)Cc2ccc(Cl)c(Cl)c2)[C@H](C)CN([C@@H](C)CO)C(=O)c2cc(NC(=O)Nc3ccc(F)cc3)ccc2O1	none
COc1ccc(NC(=O)Nc2ccc3c(c2)C(=O)N([C@H](C)CO)C[C@H](C)[C@@H](CN(C)S(=O)(=O)c2ccc(Cl)cc2)O3)cc1	none
CC(C)(C)Cc1nnc(NS(=O)(=O)c2ccc(F)cc2)s1	none
O=C(Cc1ccc([N+](=O)[O-])cc1)N/N=C/c1ccc([N+](=O)[O-])o1	PGC1a acetyl up 301.7
CC(C)(O)c1cc(=O)sc2nc3ccccc3n12	none
O=C(NC(=S)Nc1cc(Cl)ccc1O)c1cccc(Br)c1	none
O=C(Cn1ncc(Cl)c(Cl)c1=O)c1ccc(Cl)cc1	none
COC(=O)c1cccc(NC(=O)CSc2nc3cccnc3n2C)c1	none
CCN(C[C@@H]1N[C@@H](CO)[C@H]1c1ccc(-c2ccc(F)cc2)cc1)C(=O)CN(C)C	PGC1a acetyl up 59.4
CCOC(=O)N1CCN(C(=O)c2cc(Cl)c(Cl)cc2C(=O)O)CC1	none
COC(=O)c1ccc[n+](CC(=O)c2ccc(Br)cc2)c1	none
Cc1noc(C)c1CSc1nnc(-c2cccnc2)n1C1CCCCC1C (centres undefined)	none
CC(C)(C)n1nnnc1CN(Cc1ccc(F)cc1)Cc1ccco1	PGC1a acetyl up 92
COC(=O)Nc1ccc(S(=O)(=O)N(CCO)CC(F)(F)C(F)F)cc1	PGC1a acetyl up 62.0
C=C1C(=O)C=C[C@]2(C)C[C@@H]3OC(=O)[C@](C)(O)[C@H]3C[C@@H]12	PGC1a acetyl up 178
Cc1cccc(-n2c(CNC(=O)c3cccc([N+](=O)[O-])c3C)n[nH]c2=S)c1	none
Cc1ccc(S(=O)(=O)N2CCCCC2C(=O)O)cc1 (centres undefined)	none
Cc1cc2c(c(/C=C/C(=O)c3ccccc3)c1)OC1(C=C2)Oc2ccccc2C(=O)N1C (centres undefined)	none
C[C@H](CO)N1C[C@H](C)[C@@H](CN(C)Cc2ccccc2F)Oc2ncc(Br)cc2C1=O	none
CC(C)(C)c1ccc(C(=O)Nc2ccc(C(=O)NCc3cccnc3)cc2)cc1	PGC1a acetyl up 101
COc1ccc(CCNC(=O)C2CCN(C(=O)c3ccc(F)cc3)CC2)cc1OC	none
CC(C)CC(=O)/C(=C\c1ccc(Cl)cc1Cl)n1cncn1	none
CCCOC1CCCN(C(=O)c2cc(Cl)c(Cl)cc2C(=O)O)C1 (centres undefined)	PGC1a acetyl up 86.6
C=CCN=C1S/C(=C/c2ccc([N+](=O)[O-])cc2)C(=O)N1CC=C	none
CC(C)(O)C#Cc1ccc(C(=O)NC(CCCNC(N)=O)C(=O)O)s1 (centres undefined)	none
O=C(Nc1ccccc1-c1ccccc1)NC1CC2CCCC(C1)N2Cc1ccc(F)cc1 (centres undefined)	none
CCc1c(C)nc(N)nc1Cl	none
Cc1cc(C)c2nc(N3CCCC(C(=O)N4CCC(C(N)=O)CC4)C3)sc2c1 (centres undefined)	none
Cc1ccccc1NC(=O)/C(C#N)=C\c1cc(C)n(-c2ccc(C(=O)O)cc2)c1C	none
CN(C)CCNC(=O)c1cccc2c(-c3ccc(F)c(F)c3)coc12	PGC1a acetyl up 78.1
Cc1cc(N2CCN(C)CC2)nc(=S)[nH]1	none
CCOC(=O)NC(=O)CSc1nnnn1-c1ccc(C)cc1	none
Cc1nc(N(CCO)C2CCCCC2)c2nnn(Cc3ccccc3)c2n1	none
Cn1cc([N+](=O)[O-])c(C(=O)Nc2nc(-c3ccc(Cl)cc3)cs2)n1	none
CSc1nc2nccc(/C=C\c3ccccc3)n2n1	none

Screening results from PubChem BioAssay.
